# Calls of active or inactive are those of the source. No cut-off for these calls is given here.
# How the values were obtained:
# [1] = Selectivity index, ratio of CC50 for BHK cells to EC50 for DENV-2 NGC infected in BHK cells
# Outline: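 BHK cells infected with DENV-2 New Guinea C at MOI 0.01 for 1 h, then compounds at 0.1–100 μM for 48 h at 37 °C. Supernatant titrated on Vero cells under 0.5% methylcellulose, 3–5 days; foci by 4G2 immunostaining or crystal violet plaques. EC50 from yield curves; MTT CC50 in uninfected BHK; SI = CC50/EC50.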
# [2] = Cytotoxicity against BHK cells assessed as cell viability by MTT assay; assay type: cell-based, Mesocricetus auratus; conditions: hamster
# dengue virus type 2 = assay: Antiviral activity against 0.01 MOI DENV-2 NGC infected in BHK cells assessed as reduction in viral titer after 48 hrs; assay type: functional, organism-based
# Outline: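 BHK cells infected with DENV-2 New Guinea C at MOI 0.01 for 1 h. Inoculum removed, then compounds at 0.1–100 μM for 48 h at 37 °C. Supernatants titrated on Vero monolayers as 10-fold dilutions under 0.5% methylcellulose for 3–5 days. Foci detected by 4G2 immunostaining or crystal violet plaques. EC50 from dose–response curves, mean of 3 independent experiments.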
# [3] = Selectivity index, ratio of CC50 for MDBK cells to EC50 for BVDV NADL infected in MDBK cells
# Outline: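 MDBK cells infected with BVDV NADL at MOI 1, 1 h at 37 °C, washed, then compounds at 0.1–100 μM. Media harvested at 22 h, plaque-titrated on MDBK under 1% methylcellulose for 3 days, neutral red or direct count. EC50 from yield curves; MTT CC50 in uninfected MDBK; SI = CC50/EC50.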
# [4] = Cytotoxicity against MDBK cells assessed as cell viability by MTT assay; assay type: cell-based, Bos taurus; conditions: cattle
# [5] = Antiviral activity against 1 MOI BVDV NADL infected in MDBK cells assessed as reduction in viral titer after 22 hrs; assay type: functional, cell-based, Bovine viral diarrhea virus 1-NADL; conditions: Bovine viral diarrhea virus isolates and strains, MDBK, 22 h
# Outline: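 MDBK cells (2×10^5) infected 24 h after seeding with BVDV NADL at MOI 1, with 1 h adsorption at 37 °C. Washed, then compounds at 0.1–100 μM. Media harvested 22 h post-infection and plaque-titrated on MDBK under 1% methylcellulose for 3 days. Plaques counted directly or after neutral red staining. EC50 from dose–response curves, mean of 3 independent experiments.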
# [6] = Metabolic stability in mouse liver microsomes at 60 mins; assay type: ADME, Microsome; conditions: read-out: Stability
# [7] = Metabolic stability in rat liver microsomes at 60 mins; assay type: ADME, Microsome; conditions: read-out: Stability
# [8] = Metabolic stability in human liver microsomes at 60 mins; assay type: ADME, Microsome; conditions: read-out: Stability
# Cytochrome P450 3A4 = Cytochrome P450 3A4 (Homo sapiens, UniProt P08684); assay: (§1) Inhibition of human CYP3A4 using testosterone as substrate at 10 uM; assay type: ADME; conditions: 10 µM
# Cytochrome P450 3A4, sequence (P08684 whole entry, canonical isoform): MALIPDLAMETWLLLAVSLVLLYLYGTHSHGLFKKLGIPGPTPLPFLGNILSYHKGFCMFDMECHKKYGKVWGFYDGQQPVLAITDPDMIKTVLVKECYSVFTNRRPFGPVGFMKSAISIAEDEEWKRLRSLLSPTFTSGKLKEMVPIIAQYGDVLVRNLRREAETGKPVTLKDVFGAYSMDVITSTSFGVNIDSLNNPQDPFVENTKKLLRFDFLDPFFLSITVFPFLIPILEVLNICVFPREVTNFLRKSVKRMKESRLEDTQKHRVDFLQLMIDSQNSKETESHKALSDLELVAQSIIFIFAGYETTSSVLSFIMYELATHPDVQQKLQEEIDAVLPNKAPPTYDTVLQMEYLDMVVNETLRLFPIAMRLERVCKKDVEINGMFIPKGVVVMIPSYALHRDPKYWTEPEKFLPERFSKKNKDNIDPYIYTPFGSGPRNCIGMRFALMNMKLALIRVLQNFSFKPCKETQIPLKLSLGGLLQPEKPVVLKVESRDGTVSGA
# Outline: (§2)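 Inhibition of CYP isoforms with compound at 10 μM, reported as % inhibition. CYP3A4 run with midazolam or testosterone as substrate.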
# CYP2D6 = CYP2D6 (Homo sapiens, UniProt P10635); assay: Inhibition of human CYP2D6 at 10 uM; assay type: ADME
# CYP2D6, sequence (P10635 whole entry, canonical isoform): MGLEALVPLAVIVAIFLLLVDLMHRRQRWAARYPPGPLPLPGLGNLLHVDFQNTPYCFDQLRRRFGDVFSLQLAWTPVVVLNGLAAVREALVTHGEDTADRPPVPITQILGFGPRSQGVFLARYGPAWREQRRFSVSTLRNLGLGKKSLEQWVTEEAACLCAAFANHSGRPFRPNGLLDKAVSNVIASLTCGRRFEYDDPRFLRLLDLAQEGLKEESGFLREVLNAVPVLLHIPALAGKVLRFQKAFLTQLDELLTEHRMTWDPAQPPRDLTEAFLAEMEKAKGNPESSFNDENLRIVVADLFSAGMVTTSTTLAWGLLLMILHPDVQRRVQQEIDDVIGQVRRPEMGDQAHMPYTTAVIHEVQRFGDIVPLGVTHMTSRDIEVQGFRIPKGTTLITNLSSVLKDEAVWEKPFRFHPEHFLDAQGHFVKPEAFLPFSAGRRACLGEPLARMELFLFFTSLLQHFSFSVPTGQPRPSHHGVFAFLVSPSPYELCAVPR
# Outline: (§3)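 Inhibition of CYP isoforms by compounds tested at 10 μM, given as percent inhibition; contract in vitro ADME panel.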
# CYP3A4 [9] = biological target: T1, CYP3A4 (Homo sapiens, UniProt P08684); assay: Inhibition of human CYP3A4 using midazolam as substrate at 10 uM; assay type: ADME; conditions: probe midazolam; outline: as §2
# T1 sequence (P08684 whole entry): as the sequence (P08684 whole entry, canonical isoform) above
# CYP2C19 = CYP2C19 (Homo sapiens, UniProt P33261); assay: Inhibition of human CYP2C19 at 10 uM; assay type: ADME; outline: as §2
# CYP2C19, sequence (P33261 whole entry): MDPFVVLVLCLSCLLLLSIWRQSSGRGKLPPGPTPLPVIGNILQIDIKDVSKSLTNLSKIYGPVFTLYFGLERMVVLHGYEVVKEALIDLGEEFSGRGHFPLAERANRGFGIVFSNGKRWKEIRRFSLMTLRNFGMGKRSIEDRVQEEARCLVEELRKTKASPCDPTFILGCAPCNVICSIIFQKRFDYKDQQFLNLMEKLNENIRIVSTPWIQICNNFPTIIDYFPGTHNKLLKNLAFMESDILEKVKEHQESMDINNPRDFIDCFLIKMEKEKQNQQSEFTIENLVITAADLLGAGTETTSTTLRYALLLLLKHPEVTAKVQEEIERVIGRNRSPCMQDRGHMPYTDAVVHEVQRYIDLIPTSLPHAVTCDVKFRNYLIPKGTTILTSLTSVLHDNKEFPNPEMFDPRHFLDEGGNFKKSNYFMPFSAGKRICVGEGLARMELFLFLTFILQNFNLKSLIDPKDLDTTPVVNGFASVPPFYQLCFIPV
# CYP2C9 = CYP2C9 (Homo sapiens, UniProt P11712); assay: Inhibition of human CYP2C9 at 10 uM; assay type: ADME; outline: as §3
# CYP2C9, sequence (P11712 whole entry): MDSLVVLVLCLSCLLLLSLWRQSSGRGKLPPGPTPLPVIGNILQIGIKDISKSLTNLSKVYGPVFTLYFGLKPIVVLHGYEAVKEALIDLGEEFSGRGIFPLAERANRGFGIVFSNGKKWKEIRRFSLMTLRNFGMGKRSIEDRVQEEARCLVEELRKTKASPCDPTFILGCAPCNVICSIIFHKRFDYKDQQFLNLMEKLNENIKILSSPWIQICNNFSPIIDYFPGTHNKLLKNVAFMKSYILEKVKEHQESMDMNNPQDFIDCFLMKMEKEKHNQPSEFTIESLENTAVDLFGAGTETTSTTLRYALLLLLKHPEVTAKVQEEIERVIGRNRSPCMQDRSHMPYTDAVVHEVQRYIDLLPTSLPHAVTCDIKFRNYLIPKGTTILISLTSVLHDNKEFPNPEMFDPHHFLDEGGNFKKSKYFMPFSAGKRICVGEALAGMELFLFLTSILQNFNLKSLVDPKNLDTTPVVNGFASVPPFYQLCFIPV
# CYP1A2 = biological target: T2, CYP1A2 (Homo sapiens, UniProt P05177); assay: Inhibition of human CYP1A2 at 10 uM; assay type: ADME; outline: as §2
# T2 sequence (P05177 whole entry): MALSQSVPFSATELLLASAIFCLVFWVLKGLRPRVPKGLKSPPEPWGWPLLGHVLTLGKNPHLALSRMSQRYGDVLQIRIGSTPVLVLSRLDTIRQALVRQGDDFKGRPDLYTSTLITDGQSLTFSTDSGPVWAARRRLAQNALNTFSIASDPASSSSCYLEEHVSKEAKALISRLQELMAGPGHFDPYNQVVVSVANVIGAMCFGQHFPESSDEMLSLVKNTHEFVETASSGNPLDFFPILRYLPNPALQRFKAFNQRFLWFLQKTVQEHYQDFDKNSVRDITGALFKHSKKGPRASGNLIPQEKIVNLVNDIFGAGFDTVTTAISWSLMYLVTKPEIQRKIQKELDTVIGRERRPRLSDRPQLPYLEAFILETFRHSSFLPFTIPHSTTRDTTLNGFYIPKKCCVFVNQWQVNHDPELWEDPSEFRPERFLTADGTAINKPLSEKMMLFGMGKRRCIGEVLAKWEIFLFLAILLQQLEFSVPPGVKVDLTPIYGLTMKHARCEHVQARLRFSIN
# [10] = Plasma protein binding in mouse plasma; assay type: ADME, cell-free; conditions: read-out: PPB (converted)
# Outline: (§4)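 Binding of compound to human, rat or mouse plasma protein, reported as % bound.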
# [11] = Plasma protein binding in rat plasma; assay type: ADME, cell-free; conditions: read-out: PPB (converted); outline: as §4
# [12] = Plasma protein binding in human plasma; assay type: ADME, cell-free; conditions: read-out: PPB (converted); outline: as §4
# [13] = Aqueous solubility in PBS at pH 7.4; assay type: physicochemical; conditions: buffer
# [14] = Aqueous solubility in PBS at pH 4; assay type: physicochemical; conditions: buffer
# CYP3A4 [15] = biological target: T1, CYP3A4; assay: as §1; assay type: ADME; conditions: probe testosterone; outline: as §2
# Dengue virus = assay: Antiviral activity against 0.01 MOI DENV infected in human Huh7.5 cells assessed as reduction in viral […] protein level at 0.1 to 100 uM after 2 days by Western blotting; assay type: functional, organism-based; conditions: Huh-7
# [16] = Cytotoxicity against human Huh7.5 cells assessed as cell viability by DRAQ5 and Sapphire 700 staining; conditions: huh-7
SMILES,Ratio CC50/EC50 [1],CC50 [2],EC50 (dengue virus type 2),Ratio CC50/EC50 [3],CC50 [4],EC50 [5],remaining at 1 h [6],remaining at 1 h [7],remaining at 1 h [8],inhibition at 10 µM (CYP2D6),inhibition at 10 µM (CYP3A4 [9]),inhibition at 10 µM (CYP2C19),inhibition at 10 µM (CYP2C9),inhibition at 10 µM (CYP1A2),fraction unbound [10],fraction unbound [11],fraction unbound [12],solubility [13],solubility [14],further results
OC[C@@H]1[C@@H](O)[C@H](O)[C@@H](O)CN1CCCCCCOc1c(F)c(F)c(F)c(F)c1F,>294,> 500 µM,1.7 µM,>500,> 500 µM,1 µM,,,,,,,,,,,,,,
OC[C@@H]1[C@@H](O)[C@H](O)[C@@H](O)CN1CCC#CCCOc1cc(F)ccc1F,>25,> 500 µM,20 µM,>11,> 500 µM,47 µM,,,,,,,,,,,,,,
OC[C@@H]1[C@@H](O)[C@H](O)[C@@H](O)CN1CCCCCCOC1CCCC1,>357,> 500 µM,1.4 µM,>1667,> 500 µM,0.3 µM,,,,,,,,,,,,,,
OC[C@@H]1[C@@H](O)[C@H](O)[C@@H](O)CN1CCCCCCOc1cccc(C(F)(F)F)c1,,400 µM,0.4 µM,,> 500 µM,1.5 µM,92%,81%,94%,3.4%,-18.5%,-2.5%,37.6%,0.2%,0.08,0.1,0.07,278 µM,281 µM,inhibition (INH) (Cytochrome P450 3A4): 3.2%
CCCC(CCC)OCCCCCCN1C[C@H](O)[C@@H](O)[C@H](O)[C@H]1CO,,425 µM,0.3 µM,,> 500 µM,0.6 µM,77%,80%,73%,9.1%,2.5%,-1.1%,43.5%,2%,0.17,0.23,0.09,302 µM,290 µM,inhibition (INH) (Cytochrome P450 3A4): 4.2%
COc1ccccc1OCCCCCCN1C[C@H](O)[C@@H](O)[C@H](O)[C@H]1CO,,> 500 µM,0.8 µM,,> 500 µM,1 µM,92%,98%,99%,8.7%,12.1%,-4.4%,11.7%,-1.6%,0.31,0.3,0.35,293 µM,286 µM,inhibition at 10 µM (CYP3A4 [15]): -2.4%
CC1CCC(OCCCCCCN2C[C@H](O)[C@@H](O)[C@H](O)[C@H]2CO)CC1C (stereo not given in full),> 1250,> 500 µM,0.4 µM,>143,> 500 µM,3.5 µM,,,,,,,,,,,,,,
OC[C@@H]1[C@@H](O)[C@H](O)[C@@H](O)CN1CCCCCCOc1ccc(OC(F)(F)F)cc1,>833,> 500 µM,0.6 µM,>385,> 500 µM,1.3 µM,,,,,,,,,,,,,,
Cc1cccc(OCCCCCCN2C[C@H](O)[C@@H](O)[C@H](O)[C@H]2CO)c1,,> 500 µM,0.6 µM,,> 500 µM,0.6 µM,[…],81%,87%,12.8%,28.7%,3.9%,8.9%,21.4%,0.17,0.21,0.2,286 µM,279 µM,inhibition (INH) (Cytochrome P450 3A4): 2.3%
OC[C@@H]1[C@@H](O)[C@H](O)[C@@H](O)CN1CCCCCCOc1ccc(F)cc1,>455,> 500 µM,1.1 µM,>1667,> 500 µM,0.3 µM,,,,,,,,,,,,,,
OC[C@@H]1[C@@H](O)[C@H](O)[C@@H](O)CN1CCCCCCOc1cccc(F)c1,,> 500 µM,0.4 µM,,> 500 µM,0.5 µM,104%,[…],87%,10.3%,-2.3%,0.7%,6.2%,0.2%,0.21,0.29,0.22,283 µM,271 µM,Activity (Dengue virus): Active; Activity (dengue virus type 2): Dose-dependent effect; inhibition at 10 µM (CYP3A4 [15]): -2.3%; Activity [16]: Non-toxic
Cc1ccccc1OCCCCCCN1C[C@H](O)[C@@H](O)[C@H](O)[C@H]1CO,900,450 µM,0.5 µM,>1250,> 500 µM,0.4 µM,,,,,,,,,,,,,,

# From ChEMBL document CHEMBL2163238, “Design, synthesis, and biological evaluation of N-alkylated deoxynojirimycin (DNJ) derivatives for the treatment of dengue virus infection” (J Med Chem, 2012)
